pIC50: −log10 of the molar value.
Legend:
FAAH = biological target: T1, FAAH (Mus musculus, UniProt O08914); assay: AEA substrate assay in mouse brain proteomes; format: biochemical
T1 sequence (O08914 1-579): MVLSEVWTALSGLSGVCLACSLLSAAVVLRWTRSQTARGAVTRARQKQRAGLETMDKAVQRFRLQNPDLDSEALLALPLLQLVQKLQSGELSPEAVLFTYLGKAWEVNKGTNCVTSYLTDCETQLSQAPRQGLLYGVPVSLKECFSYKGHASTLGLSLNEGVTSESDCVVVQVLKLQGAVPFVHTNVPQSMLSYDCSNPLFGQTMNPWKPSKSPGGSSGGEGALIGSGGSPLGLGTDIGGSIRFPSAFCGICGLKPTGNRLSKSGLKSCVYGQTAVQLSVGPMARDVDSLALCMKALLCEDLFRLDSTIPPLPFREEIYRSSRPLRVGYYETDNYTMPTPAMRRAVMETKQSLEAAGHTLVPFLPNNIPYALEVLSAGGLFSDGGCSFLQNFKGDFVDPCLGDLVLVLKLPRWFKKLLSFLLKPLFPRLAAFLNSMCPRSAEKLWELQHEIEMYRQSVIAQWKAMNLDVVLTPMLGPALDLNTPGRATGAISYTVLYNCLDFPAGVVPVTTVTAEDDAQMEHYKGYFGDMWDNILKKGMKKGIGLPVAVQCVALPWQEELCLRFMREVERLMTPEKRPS
Method in brief: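 Mouse brain proteome was treated with test compound. FAAH activity was read as hydrolysis of AEA substrate. Data are means ± SEM of three independent experiments.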

[1] = tested on: brain 2-AG, AA, AEA, PEA, OEA; assay: brain lipid profile of KML29-treated rats; format: in vivo, rat; conditions: 1–40 mg kg^−1 i.p., 4 h
Method in brief: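 Wistar rats were given the test compound i.p. (1–40 mg kg−1, saline:emulphor:ethanol 18:1:1 vehicle) or vehicle and killed at 4 h. Brain 2-AG, AA, AEA, PEA and OEA levels were measured. Means ± SEM, n = 3 rats/group, with statistics against vehicle-treated rats.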

MAGL [2] = biological target: T2, MAGL (Mus musculus, UniProt O35678); assay: competitive ABPP, mouse brain membrane proteome; format: biochemical
T2 sequence (O35678 1-303): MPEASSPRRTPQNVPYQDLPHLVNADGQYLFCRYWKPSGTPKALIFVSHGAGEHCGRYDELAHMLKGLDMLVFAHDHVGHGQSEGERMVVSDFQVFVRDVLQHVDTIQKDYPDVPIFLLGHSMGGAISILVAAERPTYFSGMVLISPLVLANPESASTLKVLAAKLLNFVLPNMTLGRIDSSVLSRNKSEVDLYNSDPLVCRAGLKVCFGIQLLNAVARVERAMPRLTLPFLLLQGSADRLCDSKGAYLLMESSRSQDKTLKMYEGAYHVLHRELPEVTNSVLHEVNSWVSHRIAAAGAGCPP

[3] = tested on: brain 2-AG, AA, AEA, PEA, OEA; assay: brain lipid profile of inhibitor-treated mice; format: in vivo, mouse
[4] = tested on: carboxylesterase (CES) enzymes; assay: gel-based ABPP of liver, lung and spleen from inhibitor-treated mice; format: in vivo, mouse
MAGL [5] = biological target: T3, MAGL (Rattus norvegicus, UniProt Q8R431); assay: brain 2-AG hydrolytic activity from KML29-treated rats; format: in vivo; conditions: 4 h
T3 sequence (Q8R431 1-303): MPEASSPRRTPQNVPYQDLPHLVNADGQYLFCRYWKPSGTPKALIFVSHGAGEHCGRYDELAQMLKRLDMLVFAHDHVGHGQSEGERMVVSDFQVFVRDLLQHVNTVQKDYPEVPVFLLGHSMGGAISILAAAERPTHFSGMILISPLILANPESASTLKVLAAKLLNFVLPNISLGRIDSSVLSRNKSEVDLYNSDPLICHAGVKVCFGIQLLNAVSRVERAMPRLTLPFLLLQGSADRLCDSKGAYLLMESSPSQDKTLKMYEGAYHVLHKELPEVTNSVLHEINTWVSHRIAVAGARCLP
Method in brief: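 Wistar rats received the test compound i.p. (1–40 mg kg−1 in saline:emulphor:ethanol 18:1:1) or vehicle and were killed after 4 h. Brain MAGL and FAAH activities were measured as hydrolysis of 2-AG and AEA, respectively. Means ± SEM, n = 3 rats/group, compared with vehicle-treated rats.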

hFAAH [6] = biological target: T4, hFAAH (Homo sapiens, UniProt O00519); assay: substrate hydrolysis assay; format: biochemical
T4 sequence (O00519 1-579): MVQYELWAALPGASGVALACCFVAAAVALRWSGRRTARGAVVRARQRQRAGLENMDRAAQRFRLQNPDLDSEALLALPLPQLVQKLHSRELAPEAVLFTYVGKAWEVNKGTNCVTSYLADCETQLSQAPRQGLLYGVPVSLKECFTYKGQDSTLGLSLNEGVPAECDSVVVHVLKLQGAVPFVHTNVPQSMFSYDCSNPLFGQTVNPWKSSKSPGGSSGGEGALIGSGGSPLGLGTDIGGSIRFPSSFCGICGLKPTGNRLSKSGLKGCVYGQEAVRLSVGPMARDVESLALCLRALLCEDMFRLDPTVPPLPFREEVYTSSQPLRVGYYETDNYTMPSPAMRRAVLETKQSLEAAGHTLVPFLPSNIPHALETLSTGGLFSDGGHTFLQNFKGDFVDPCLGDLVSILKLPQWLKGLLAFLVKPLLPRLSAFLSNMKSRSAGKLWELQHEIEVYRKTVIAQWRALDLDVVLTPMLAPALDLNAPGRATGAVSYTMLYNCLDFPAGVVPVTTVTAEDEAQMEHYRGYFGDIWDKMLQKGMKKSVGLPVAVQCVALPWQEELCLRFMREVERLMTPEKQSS

hFAAH [7] = biological target: T4, hFAAH; assay: competitive ABPP, proteomes of transiently transfected HEK293T cells; format: biochemical
MAGL [8] = biological target: T2, MAGL; assay: competitive ABPP of brain from inhibitor-treated mice; format: in vivo; conditions: for blockade of MAGL activity in brain: C57Bl/6 mice, 4 h
MAGL [9] = biological target: T2, MAGL; assay: gel-based ABPP of peripheral tissues from inhibitor-treated mice; format: in vivo; conditions: 1 mg kg^−1 p.o., 4 h, liver, lung, spleen
[10] = tested on: carboxylesterase (CES) enzymes; assay: in vitro competitive ABPP in mouse lung proteomes; format: biochemical

O=C(OC(C(F)(F)F)C(F)(F)F)N1CCC(C(O)(c2ccc3c(c2)OCO3)c2ccc3c(c2)OCO3)CC1 [KML29] was tested, and the “effect on AEA hydrolysis” value (FAAH) was “did not affect AEA hydrolysis at any concentration tested”, the “brain AA levels” value [1] was “decrease proportionally with the elevations in 2-AG” and the “brain AEA, PEA, or OEA” value [1] was “without alteration”. The “elevations in brain 2-AG” value [1] was “approximately 10 fold”, the “selectivity for MAGL relative to ABHD6” value (MAGL [2]; mouse brain proteome, competitive ABPP) was “greater than 100 fold” and the “inhibitor concentrations with selective inhibition of MAGL” value (MAGL [2]; mouse brain serine hydrolase activities, full ABPP gel) was ≤ 1 µM. For the same molecule, the “brain 2-AG and NAE levels, chronic dosing” value ([3]; 40 mg kg^−1 p.o., six days) was “selectively raise 2-AG, but not NAE levels”, the “peak increase in brain 2-AG over vehicle controls” value ([3]; 20 and 40 mg kg^−1 p.o., 4 h) was ~ 10 fold and the “brain levels of AEA, PEA and OEA” value ([3]; all tested doses p.o., 4 h) was “unaltered”. The “change in brain 2-AG” value ([3]; doses as low as 5 mg kg^−1 p.o., 4 h) was “significant elevations”, the “change in brain arachidonic acid (AA)” value ([3]; p.o., 4 h, concomitant with 2-AG elevations) was “significant reductions” and the “time of maximal elevations of 2-AG and reductions of AA in brain” value ([3]; single oral dose 20 mg kg^−1) was 1 h. For the same molecule, the “brain AEA levels during time course” value ([3]; single oral dose 20 mg kg^−1, 24 h period) was “unaltered”, the “CES inhibition in peripheral tissues, chronic dosing” value ([4]; 40 mg kg^−1 p.o., six days) was “minimal cross-reactivity with CES enzymes” and the “doses at which CES cross-reactivity (single ~70 kDa enzyme) was detected” value ([4]; p.o., 4 h, peripheral tissues) was 20 to 40 mg/kg. For the same molecule, the “decrease of brain 2-AG hydrolytic activity” value (MAGL [5]; 20 mg kg^−1 i.p.) was 50%, the “decrease of brain 2-AG hydrolytic activity” value (MAGL [5]; 40 mg kg^−1 i.p.) was 80% and the “AEA hydrolysis by hFAAH” value (hFAAH [6]) was “undiminished AEA hydrolysis up to 50 μM”. The “cross-reactivity with hFAAH (competitive ABPP)” value (hFAAH [7]; lysates of HEK293T cells transfected with hFAAH) was “no-detectable cross-reactivity with hFAAH”, the pIC50 (hFAAH [7]; read-out: IC50 (95% CI), human FAAH, competitive ABPP, transfected HEK293T cell proteome) was < 4.30 and the “blockade of MAGL activity in brain” value (MAGL [8]; 5 mg kg^−1 p.o.) was “partial inhibition”. The “blockade of MAGL activity in brain” value (MAGL [8]; 20 mg kg^−1 p.o.) was “maximal inhibition”, the “time until which brain MAGL inhibition was sustained” value (MAGL [8]; mice, single oral dose 20 mg kg^−1) was 12 to 24 h and the “time post-administration of maximal inhibition of brain MAGL” value (MAGL [8]; mice, single oral dose 20 mg kg^−1, earliest time point tested) was ≤ 1 h. The “MAGL inhibition in peripheral tissues” value (MAGL [9]) was “near-complete blockade of MAGL” and the “cross-reactivity with CESs compared to JZL184” value [10] was “much less cross-reactivity with CESs”.
